Columns and labels:
[1] = tested on: HL-60; experiment: In vitro inhibition of human leukemic HL-60 cell growth in culture; assay type: functional, cell-based
Summary of the method: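 HL-60 cells were seeded at 5×10^4 cells/mL in RPMI 1640 with 10% heat-inactivated FBS, penicillin and streptomycin, at 37 °C in 5% CO2. Cells were exposed for 72 h to six or seven drug concentrations, run in duplicate. Viability was read by XTT-tetrazolium microculture absorbance, and IC50 was derived from median-effect plot analysis.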

[2] = tested on: Mus musculus; experiment: […] anticancer activity against B6D2F-1 mice bearing Lewis Lung Carcinoma measured by the Average tumor vol after day 10 at an intraperitoneal dose of 6(mg/kg).; assay type: functional
Summary of the method: (§1)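 Male B6D2F1 mice (8 weeks old, 20–25 g) received 4×10^6 Lewis lung carcinoma cells sc on day -2. Dosing was ip, QDx5, starting on day 1. Groups were 4 control mice and 3 mice per dose. Tumor size and average body-weight change were evaluated on days 7, 10 and 14. Tumor volume is expressed as the treated/control ratio.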

[3] = tested on: Mus musculus; experiment: […] anticancer activity against B6D2F-1 mice bearing P388 leukemia measured by the Average survival time(day+/-SD) at an intravenous dose of 15(mg/kg).; assay type: functional
Summary of the method: (§2)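 Male B6D2F1 mice, 8 weeks old, 20–25 g. P388/0 ascites cells (0.2 mL, ascites:saline 1.10) were implanted iv on day 0, and the tumor grew in the liver. Drug was given iv by tail vein on days 1, 3, 5, 7 and 9 (Q2Dx5), with 4–5 mice per group. Survival time was scored as 8 a.m. (0.0), 1 p.m. (0.25) or 5 p.m. (0.5) deaths. %ILS was averaged against untreated controls, and toxic deaths were counted.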

[4] = tested on: Mus musculus; experiment: […] anticancer activity against B6D2F-1 mice bearing P388 leukemia measured by the average survival time(day+/-SD) at an intravenous dose of 10(mg/kg)..; assay type: functional; summary of the method: as §2
[5] = tested on: Mus musculus; experiment: […] anticancer activity against B6D2F-1 mice bearing P388 leukemia measured by the Average tumor vol after day 10 at an intravenous dose of 3(mg/kg).; assay type: functional
[6] = tested on: Mus musculus; experiment: […] anticancer activity against B6D2F-1 mice bearing P388 leukemia measured by the Average tumor vol after day 10 at an intravenous dose of 5(mg/kg).; assay type: functional
[7] = tested on: Mus musculus; experiment: […] anticancer activity against B6D2F-1 mice bearing P388 leukemia measured by the Average tumor vol after day 10 at an intravenous dose of 7(mg/kg).; assay type: functional
[8] = tested on: Mus musculus; experiment: […] anticancer activity against B6D2F-1 mice bearing P388 leukemia measured by the Average tumor vol after day 14 at an intravenous dose of 3(mg/kg).; assay type: functional
[9] = tested on: Mus musculus; experiment: […] anticancer activity against B6D2F-1 mice bearing Lewis Lung Carcinoma measured by the Average tumor vol after day 7 at an intraperitoneal dose of 3(mg/kg).; assay type: functional; summary of the method: as §1
[10] = tested on: Mus musculus; experiment: […] anticancer activity against B6D2F-1 mice bearing Lewis Lung Carcinoma measured by the Average tumor vol after day 7 at an intraperitoneal dose of 6(mg/kg).; assay type: functional; summary of the method: as §1
[11] = tested on: Mus musculus; experiment: […] anticancer activity against B6D2F-1 mice bearing Sarcoma 180 measured by the average weight change(g) after day 14 at an intraperitoneal dose of 7(mg/kg).; assay type: functional
Summary of the method: (§3)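 Male B6D2F1 mice (8 weeks old, 20–25 g) were inoculated sc with 3×10^6 Sarcoma 180 cells on day 0. Dosing was ip, QDx5, starting on day 1. Groups were 4 control mice and 2 mice per dose. Average body weight change (g) and treated/control tumor volume were evaluated on days 7, 10 and 14.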

[12] = tested on: Mus musculus; experiment: […] anticancer activity against B6D2F-1 mice bearing Sarcoma 180 measured by the average weight change(g) after day 7 at an intraperitoneal dose of 3(mg/kg).; assay type: functional; summary of the method: as §3
[13] = tested on: Mus musculus; experiment: […] anticancer activity against B6D2F-1 mice bearing P388 leukemia measured by the average weight change(g) after day 11 at an intravenous dose of 10(mg/kg).; assay type: functional
Summary of the method: (§4)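 Male B6D2F1 mice (8 weeks old, 20–25 g) were implanted iv on day 0 with P388/0 ascites cells (0.2 mL; ascites:saline 1.10), which grew in the liver. Drug was given iv via the tail vein, Q2Dx5, on days 1, 3, 5, 7 and 9. Groups had 4–5 mice. Day 1 value is mean body weight; later days are weight change.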

[14] = tested on: Mus musculus; experiment: […] anticancer activity against B6D2F-1 mice bearing P388 leukemia measured by the average weight change(g) after day 7 at an intravenous dose of 15(mg/kg).; assay type: functional; summary of the method: as §4
[15] = tested on: Mus musculus; experiment: […] anticancer activity against B6D2F-1 mice bearing P388 leukemia measured by the increase in lifespan(%) at an intravenous dose of 10(mg/kg)..; assay type: functional; summary of the method: as §2
[16] = tested on: Mus musculus; experiment: […] anticancer activity against B6D2F-1 mice bearing Lewis Lung Carcinoma measured by the average weight change(g) after day 14 at an intraperitoneal dose of 3(mg/kg).; assay type: functional; summary of the method: as §1
[17] = tested on: Mus musculus; experiment: […] anticancer activity against B6D2F-1 mice bearing Lewis Lung Carcinoma measured by the average weight change(g) after day 14 at an intraperitoneal dose of 6(mg/kg).; assay type: functional; summary of the method: as §1
[18] = tested on: Mus musculus; experiment: […] anticancer activity against B6D2F-1 mice bearing Lewis Lung Carcinoma measured by the average weight change(g) after day 7 at an intraperitoneal dose of 6(mg/kg).; assay type: functional; summary of the method: as §1
[19] = tested on: Mus musculus; experiment: […] anticancer activity against B6D2F-1 mice bearing Sarcoma 180 measured by the average weight change(g) after day 10 at an intraperitoneal dose of 3(mg/kg).; assay type: functional; summary of the method: as §3
[20] = tested on: Mus musculus; experiment: […] anticancer activity against B6D2F-1 mice bearing P388 leukemia measured by the increase in lifespan(%) at an intravenous dose of 15(mg/kg).; assay type: functional; summary of the method: as §2
[21] = tested on: Mus musculus; experiment: […] anticancer activity against 5 B6D2F-1 mice bearing P388 leukemia measured by the toxicity death at an intravenous dose of 10(mg/kg)..; assay type: organism-based; details: in vivo; summary of the method: as §2
[22] = tested on: Mus musculus; experiment: […] anticancer activity against B6D2F-1 mice bearing P388 leukemia measured by the average weight change(g) after day 7 at an intravenous dose of 10(mg/kg).; assay type: functional; summary of the method: as §4
[23] = tested on: Mus musculus; experiment: […] anticancer activity against B6D2F-1 mice bearing Sarcoma 180 measured by the Average tumor vol after day 7 at an intravenous dose of 3(mg/kg).
[24] = tested on: Mus musculus; experiment: […] anticancer activity against B6D2F-1 mice bearing Sarcoma 180 measured by the Average tumor vol after day 7 at an intravenous dose of 5(mg/kg).
[25] = tested on: Mus musculus; experiment: […] anticancer activity against B6D2F-1 mice bearing Sarcoma 180 measured by the Average tumor vol after day 7 at an intravenous dose of 7(mg/kg).
[26] = tested on: Mus musculus; experiment: […] anticancer activity against B6D2F-1 mice bearing P388 leukemia measured by the average body weight(g) after day 1 at an intravenous dose of 15(mg/kg).
[27] = tested on: Mus musculus; experiment: […] anticancer activity against B6D2F-1 mice bearing Sarcoma 180 measured by the average weight change(g) after day 14 at an intraperitoneal dose of 5(mg/kg).
[28] = tested on: Mus musculus; experiment: […] anticancer activity against B6D2F-1 mice bearing Sarcoma 180 measured by the average weight change(g) after day 14 at an intraperitoneal dose of 3(mg/kg).

Work on `CCOC(=O)Nc1cc(CO)cc(Nc2c3ccccc3nc3ccccc23)c1` yielded an IC50 [1] of 4.4 nM, an Average tumor volume [2] of 0.37 and an Average survival [3] of 13.2 days. It also gave an Average survival [4] of 18.4 days, an Average tumor volume [5] of 1.21 and an Average tumor volume [6] of 0.63. For the same compound, the Average tumor volume [7] was <0.01, the Average tumor volume [8] was 0.74 and the Average tumor volume [9] was 0.8. The Average tumor volume [10] was 0.44, the Average weight change [11] was -0.4 g and the Average weight change [12] was -2 g. It also gave an Average weight change [13] of -0.1 g, an Average weight change [14] of -1.6 g and an Increase in life-span [15] of 188%. It also gave an Average weight change [16] of -0.8 g, an Average weight change [17] of -0.5 g and an Average weight change [18] of -3 g. For the same compound, the Average weight change [19] was -0.7 g, the Increase in life-span [20] was 106% and the Toxicity related death [21] was 0. The Average weight change [22] was -0.2 g, the Average tumor volume [23] was 1.24 and the Average tumor volume [24] was 0.06. It also gave an Average tumor volume [25] of 0.22, a Body weight [26] of 23 g and an Average weight change [27] of 1.2 g. The Average weight change [28] was -0.8 g.

Reference: ChEMBL document CHEMBL1132156, “Synthesis and structure-activity relationships of potential anticancer agents: alkylcarbamates of 3-(9-acridinylamino)-5-hydroxymethylaniline” (J Med Chem, 1999)
